Starred links: 1 amine or outer side, 2 acyl side, 3 side chain; linkers in the order of their positions; H or OH if unused. Non-standard residues stand in square brackets, D forms with d. Residues, ends and D or L forms follow the SMILES beside them. dTrp(2-Me) = Cc1[nH]c2ccccc2c1C[C@@H](N)C(=O)O; azaTyr = O=C(N(Cc1ccc(O)cc1)N[*:1])[*:2]; azaPhe = O=C(N(Cc1ccccc1)N[*:1])[*:2]; X1 = O=C(N(CCc1ccccc1)N[*:1])[*:2]; azaLeu = CC(C)CN(N[*:1])C(=O)[*:2]; azaPro = O=C(N1CCCN1[*:1])[*:2]; Aib = CC(C)(N)C(=O)O; azaGly = NNC(=O)O
Assays:
[1] = biological target: Growth hormone secretagogue receptor type 1 (Homo sapiens, UniProt Q92847); assay: Displacement of [125I]ghrelin expressed in LLC-PK1 cells incubated for 1 hr by gamma counting method; assay type: cell-based
Growth hormone secretagogue receptor type 1, sequence (Q92847 whole entry): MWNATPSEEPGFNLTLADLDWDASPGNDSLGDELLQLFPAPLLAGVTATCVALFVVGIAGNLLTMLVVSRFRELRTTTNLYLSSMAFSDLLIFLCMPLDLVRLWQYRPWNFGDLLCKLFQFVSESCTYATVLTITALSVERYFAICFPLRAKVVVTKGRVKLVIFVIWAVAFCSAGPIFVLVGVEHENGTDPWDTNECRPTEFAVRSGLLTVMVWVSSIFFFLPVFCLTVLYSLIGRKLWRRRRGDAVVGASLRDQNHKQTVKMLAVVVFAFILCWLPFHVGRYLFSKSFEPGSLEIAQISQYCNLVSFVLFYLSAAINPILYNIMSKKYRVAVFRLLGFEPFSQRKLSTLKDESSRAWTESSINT
Procedure, shortened: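 Membranes from LLC-PK1 cells transiently transfected with GHS-R1a (CaPO₄; harvested 24 h later; freeze/thaw lysis, 10000g), 10 μg protein/tube. Incubated with ¹²⁵I-ghrelin (40,000 cpm) and competitor 10⁻¹² to 10⁻⁵ M, 1 h at RT, in Tris/MgCl₂/EDTA/bacitracin buffer pH 7.3. Nonspecific binding set with 10⁻⁵ M competitor. Bound separated by filtration on PEI-soaked GF/C filters, gamma counted.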

[2] = biological target: Platelet glycoprotein 4 (Rattus norvegicus, UniProt Q07969); assay: Displacement of photoactivatable [125I]-Tyr-Bpa-Ala-Hexarelin from CD36 in Sprague-Dawley rat cardiac membranes incubated for 60 mins by densitometry; assay type: cell membranes, Membrane
Platelet glycoprotein 4, sequence (Q07969 whole entry): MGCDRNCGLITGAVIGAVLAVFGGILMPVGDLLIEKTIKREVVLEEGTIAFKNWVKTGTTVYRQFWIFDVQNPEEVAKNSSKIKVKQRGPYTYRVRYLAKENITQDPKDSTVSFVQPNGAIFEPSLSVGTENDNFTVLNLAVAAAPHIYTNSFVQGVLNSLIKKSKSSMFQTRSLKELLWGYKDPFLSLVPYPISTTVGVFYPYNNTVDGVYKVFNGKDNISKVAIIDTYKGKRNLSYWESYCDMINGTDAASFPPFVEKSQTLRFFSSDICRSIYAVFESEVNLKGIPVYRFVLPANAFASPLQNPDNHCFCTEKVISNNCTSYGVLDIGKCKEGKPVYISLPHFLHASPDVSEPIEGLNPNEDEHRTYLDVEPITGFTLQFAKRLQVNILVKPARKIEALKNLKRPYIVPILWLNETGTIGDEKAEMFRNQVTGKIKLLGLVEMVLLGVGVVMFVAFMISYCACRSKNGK

[3] = Antiangiogenic effect in […] mouse microvascular choroid explants assessed as choroid sprouting at 10^-7 M after 4 days (reference value: 53%); assay type: functional

IC50 [1] [µM]	IC50 [2] [µM]	SMILES	Activity [3] [%]
> 10	> 10	C[C@H](NC(=O)[C@@H](Cc1c[nH]c2ccccc12)NC(=O)[C@@H](N)Cc1cnc[nH]1)C(=O)N[C@@H](Cc1c[nH]c2ccccc12)C(=O)N1CCCN1C(=O)N[C@@H](CCCCN)C(N)=O (H-H[dW]AW[azaPro]K-NH2)	–
> 10	> 10	CC(C)CN(NC(=O)[C@@H](C)NC(=O)[C@@H](N)Cc1cnc[nH]1)C(=O)N[C@@H](Cc1c[nH]c2ccccc12)C(=O)N[C@H](Cc1ccccc1)C(=O)N[C@@H](CCCCN)C(N)=O (H-H[dA][azaLeu]W[dF]K-NH2)	–
4.55	9.01	CC(C)CN(NC(=O)[C@@H](Cc1c[nH]c2ccccc12)NC(=O)[C@@H](N)Cc1cnc[nH]1)C(=O)N[C@@H](Cc1c[nH]c2ccccc12)C(=O)N[C@H](Cc1ccccc1)C(N)=O	–
> 10	> 10	C[C@H](NC(=O)[C@H](C)NC(=O)N(Cc1ccccc1)NC(=O)C(N)Cc1cnc[nH]1)C(=O)N[C@H](Cc1ccccc1)C(=O)N[C@@H](CCCCN)C(N)=O (some centres undefined)	–
–	–	C[C@H](NC(=O)[C@@H](Cc1c[nH]c2ccccc12)NC(=O)[C@@H](N)Cc1cnc[nH]1)C(=O)NN(Cc1ccc(O)cc1)C(=O)N[C@H](Cc1ccccc1)C(=O)N[C@@H](CCCCN)C(N)=O (H-H[dW]A[azaTyr][dF]K-NH2)	17
–	> 10	C[C@H](NC(=O)[C@@H](Cc1c[nH]c2ccccc12)NC(=O)[C@@H](N)Cc1cnc[nH]1)C(=O)NN(CCc1ccccc1)C(=O)N[C@H](Cc1ccccc1)C(=O)N[C@@H](CCCCN)C(N)=O (H-H[dW]A[X1][dF]K-NH2)	–
> 10	> 10	C[C@H](NC(=O)N(Cc1ccc(O)cc1)NC(=O)[C@@H](N)Cc1cnc[nH]1)C(=O)N[C@@H](Cc1c[nH]c2ccccc12)C(=O)N[C@H](C)C(=O)N[C@@H](CCCCN)C(N)=O (H-H[azaTyr]AW[dA]K-NH2)	–
> 10	> 10	C[C@H](NC(=O)[C@@H](C)NC(=O)[C@@H](N)Cc1cnc[nH]1)C(=O)NN(Cc1ccccc1)C(=O)N[C@H](Cc1ccccc1)C(=O)N[C@@H](CCCCN)C(N)=O (H-H[dA]A[azaPhe][dF]K-NH2)	–
0.0159	–	Cc1[nH]c2ccccc2c1C[C@@H](NC(=O)[C@@H](N)Cc1cnc[nH]1)C(=O)N[C@@H](C)C(=O)N[C@@H](Cc1c[nH]c2ccccc12)C(=O)N[C@H](Cc1ccccc1)C(=O)N[C@@H](CCCCN)C(N)=O [EXAMORELIN] (H-H[dTrp(2-Me)]AW[dF]K-NH2)	–
5.41	10.5	CC(C)CN(NC(=O)[C@@H](Cc1c[nH]c2ccccc12)NC(=O)CN)C(=O)N[C@@H](Cc1c[nH]c2ccccc12)C(=O)N[C@H](Cc1ccccc1)C(=O)N[C@@H](CCCCN)C(N)=O	–
> 10	> 10	C[C@H](NC(=O)[C@@H](Cc1c[nH]c2ccccc12)NC(=O)[C@@H](N)Cc1cnc[nH]1)C(=O)NN(Cc1ccccc1)C(=O)N[C@H](C)C(=O)N[C@@H](CCCCN)C(N)=O (H-H[dW]A[azaPhe][dA]K-NH2)	–
> 10	> 10	C[C@H](NC(=O)[C@@H](Cc1ccccc1)NC(=O)[C@H](Cc1c[nH]c2ccccc12)NC(=O)[C@H](C)NC(=O)N(Cc1ccc(O)cc1)NC(=O)[C@@H](N)Cc1cnc[nH]1)C(N)=O (H-H[azaTyr]AW[dF]A-NH2)	–
> 10	25.9	CC(C)CN(NC(=O)[C@@H](Cc1c[nH]c2ccccc12)NC(=O)[C@@H](N)Cc1cnc[nH]1)C(=O)N[C@@H](C)C(=O)N[C@H](Cc1ccccc1)C(=O)N[C@@H](CCCCN)C(N)=O (H-H[dW][azaLeu]A[dF]K-NH2)	–
> 10	> 10	C[C@H](NC(=O)[C@H](C)NC(=O)N(Cc1ccc(O)cc1)NC(=O)C(N)Cc1cnc[nH]1)C(=O)N[C@H](Cc1ccccc1)C(=O)N[C@@H](CCCCN)C(N)=O (some centres undefined)	–
0.0629	> 10	Cc1[nH]c2ccccc2c1C[C@@H](NC(=O)[C@@H](Cc1c(C)[nH]c2ccccc12)NC(=O)C(C)(C)N)C(N)=O (H-[Aib]-[dTrp(2-Me)]-[dTrp(2-Me)]-NH2)	–
85.6	> 10	CC(C)CN(NC(=O)[C@@H](Cc1c[nH]c2ccccc12)NC(=O)[C@@H](N)Cc1cnc[nH]1)C(=O)N[C@@H](Cc1c[nH]c2ccccc12)C(N)=O	–
3.86	> 10	CCC(=O)N[C@H](Cc1c[nH]c2ccccc12)C(=O)NN(CC(C)C)C(=O)N[C@@H](Cc1c[nH]c2ccccc12)C(=O)N[C@H](Cc1ccccc1)C(=O)N[C@@H](CCCCN)C(N)=O	–
> 10	> 10	C[C@H](NC(=O)[C@@H](Cc1ccccc1)NC(=O)N(Cc1ccccc1)NC(=O)[C@H](C)NC(=O)[C@@H](Cc1c[nH]c2ccccc12)NC(=O)[C@@H](N)Cc1cnc[nH]1)C(N)=O (H-H[dW]A[azaPhe][dF]A-NH2)	–

IC50 [1] [µM]	IC50 [2] [µM]	SMILES	Activity [3] [%]
–	> 10	C[C@H](NC(=O)[C@@H](Cc1ccccc1)NC(=O)[C@H](Cc1c[nH]c2ccccc12)NC(=O)[C@H](C)NC(=O)N(Cc1ccccc1)NC(=O)[C@@H](N)Cc1cnc[nH]1)C(N)=O (H-H[azaPhe]AW[dF]A-NH2)	–
–	6.66	CC(C)CN(NC(=O)[C@@H](Cc1c[nH]c2ccccc12)NC(=O)[C@H](C)N)C(=O)N[C@@H](Cc1c[nH]c2ccccc12)C(=O)N[C@H](Cc1ccccc1)C(=O)N[C@@H](CCCCN)C(N)=O	–
> 10	> 10	C[C@H](NC(=O)N(Cc1ccccc1)NC(=O)[C@@H](N)Cc1cnc[nH]1)C(=O)N[C@@H](Cc1c[nH]c2ccccc12)C(=O)N[C@H](C)C(=O)N[C@@H](CCCCN)C(N)=O (H-H[azaPhe]AW[dA]K-NH2)	–
1.17	7.97	CC(C)CN(NC(=O)[C@@H](Cc1c[nH]c2ccccc12)NC(=O)[C@@H]1CCCN1)C(=O)N[C@@H](Cc1c[nH]c2ccccc12)C(=O)N[C@H](Cc1ccccc1)C(=O)N[C@@H](CCCCN)C(N)=O	–
–	> 10	CC(C)CN(NC(=O)[C@H](C)NC(=O)[C@@H](Cc1c[nH]c2ccccc12)NC(=O)[C@@H](N)Cc1cnc[nH]1)C(=O)N[C@H](Cc1ccccc1)C(=O)N[C@@H](CCCCN)C(N)=O (H-H[dW]A[azaLeu][dF]K-NH2)	–
–	> 10	C[C@H](NC(=O)[C@@H](Cc1ccccc1)NC(=O)[C@H](Cc1c[nH]c2ccccc12)NC(=O)NNC(=O)[C@@H](Cc1c[nH]c2ccccc12)NC(=O)[C@@H](N)Cc1cnc[nH]1)C(N)=O (H-H[dW][azaGly]W[dF]A-NH2)	–
> 10	9.48	CC(C)CN(NC(=O)[C@@H](Cc1c[nH]c2ccccc12)NC(=O)[C@@H](N)Cc1cnc[nH]1)C(=O)N[C@@H](Cc1c[nH]c2ccccc12)C(=O)N[C@H](C)C(=O)N[C@@H](CCCCN)C(N)=O (H-H[dW][azaLeu]W[dA]K-NH2)	–
> 10	> 10	C[C@H](NC(=O)NNC(=O)[C@@H](Cc1c[nH]c2ccccc12)NC(=O)[C@@H](N)Cc1cnc[nH]1)C(=O)N[C@H](Cc1ccccc1)C(=O)N[C@@H](CCCCN)C(N)=O (H-H[dW][azaGly]A[dF]K-NH2)	–
> 10	> 10	C[C@H](NC(=O)[C@@H](Cc1c[nH]c2ccccc12)NC(=O)[C@@H](N)Cc1cnc[nH]1)C(=O)N1CCCN1C(=O)N[C@H](Cc1ccccc1)C(=O)N[C@@H](CCCCN)C(N)=O (H-H[dW]A[azaPro][dF]K-NH2)	–
> 10	36.9	C[C@H](N)C(=O)NN(Cc1ccc(O)cc1)C(=O)N[C@@H](C)C(=O)N[C@@H](Cc1c[nH]c2ccccc12)C(=O)N[C@H](Cc1ccccc1)C(=O)N[C@@H](CCCCN)C(N)=O (H-A[azaTyr]AW[dF]K-NH2)	–
–	1.82	C[C@H](NC(=O)[C@@H](Cc1c[nH]c2ccccc12)NC(=O)[C@@H](N)Cc1c[nH]cn1)C(=O)N[C@@H](Cc1c[nH]c2ccccc12)C(=O)N[C@H](Cc1ccccc1)C(=O)N[C@@H](CCCCN)C(N)=O (H-H[dW]AW[dF]K-NH2)	–
> 10	> 10	C[C@@H](NC(=O)[C@H](Cc1c[nH]c2ccccc12)NC(=O)NNC(=O)[C@@H](Cc1c[nH]c2ccccc12)NC(=O)[C@@H](N)Cc1cnc[nH]1)C(=O)N[C@@H](CCCCN)C(N)=O (H-H[dW][azaGly]W[dA]K-NH2)	–
> 10	9.81	NCCCC[C@H](NC(=O)[C@@H](Cc1ccccc1)NC(=O)[C@H](Cc1c[nH]c2ccccc12)NC(=O)N1CCCN1C(=O)[C@@H](Cc1c[nH]c2ccccc12)NC(=O)[C@@H](N)Cc1cnc[nH]1)C(N)=O (H-H[dW][azaPro]W[dF]K-NH2)	–
> 10	> 10	C[C@@H](NC(=O)[C@@H](N)Cc1cnc[nH]1)C(=O)NNC(=O)N[C@@H](Cc1c[nH]c2ccccc12)C(=O)N[C@H](Cc1ccccc1)C(=O)N[C@@H](CCCCN)C(N)=O (H-H[dA][azaGly]W[dF]K-NH2)	–
> 10	> 10	NCCCC[C@H](NC(=O)[C@@H](Cc1ccccc1)NC(=O)[C@@H]1CCCN1C(=O)NNC(=O)[C@@H](Cc1c[nH]c2ccccc12)NC(=O)[C@@H](N)Cc1cnc[nH]1)C(N)=O	–
–	13.3	CC(C)CN(NC(=O)[C@@H](Cc1c[nH]c2ccccc12)NC(=O)[C@@H](C)N)C(=O)N[C@@H](Cc1c[nH]c2ccccc12)C(=O)N[C@H](Cc1ccccc1)C(=O)N[C@@H](CCCCN)C(N)=O	–
> 10	> 10	C[C@H](NC(=O)N1CCCN1C(=O)[C@@H](N)Cc1cnc[nH]1)C(=O)N[C@@H](Cc1c[nH]c2ccccc12)C(=O)N[C@H](Cc1ccccc1)C(=O)N[C@@H](CCCCN)C(N)=O	–

SMILES	IC50 [1] [µM]	IC50 [2] [µM]	Activity [3] [%]
C[C@H](NC(=O)N(Cc1cccc2ccccc12)NC(=O)C(N)Cc1cnc[nH]1)C(=O)N[C@@H](Cc1c[nH]c2ccccc12)C(=O)N[C@H](Cc1ccccc1)C(=O)N[C@@H](CCCCN)C(N)=O (some centres undefined)	–	> 10	–
C[C@H](NC(=O)N(Cc1ccccc1)NC(=O)C(N)Cc1cnc[nH]1)C(=O)N[C@@H](Cc1c[nH]c2ccccc12)C(=O)N[C@H](Cc1ccccc1)C(=O)N[C@@H](CCCCN)C(N)=O (some centres undefined)	16.1	72.4	–
